Measurements taken from ChEMBL document CHEMBL1157190, “Design, synthesis, and anticonvulsant activity of N-phenylamino derivatives of 3,3-dialkyl-pyrrolidine-2,5-diones and hexahydro-isoindole-1,3-diones” (Bioorg Med Chem, 2008).
The source made the active and inactive calls. No cut-off for these calls is given here.

Columns and labels:
[1] = system: Mus musculus; experiment: Anticonvulsant activity in ip dosed CF1 albino mouse assessed as inhibition of maximal electroshock-induced electrical stimulus after 0.5 hr; format: functional
Method in brief: (§1)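 Male CF-1 mice injected intraperitoneally at 30, 100 and 300 mg/kg, suspended in 0.5% methylcellulose/water. MES or subcutaneous pentylenetetrazole challenge at 0.5 and 4 h; selected compounds also at 1 or 2 h.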

[2] = system: Mus musculus; experiment: Anticonvulsant activity in ip dosed CF1 albino mouse assessed as inhibition of maximal electroshock-induced electrical stimulus after 4 hrs; format: functional; method in brief: as §1
[3] = system: Mus musculus; experiment: Neurotoxicity in ip dosed CF1 albino mouse after 0.5 hr by rotarod test; format: toxicity, organism-based; conditions: in vivo
Method in brief: (§2)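 CF-1 mice given 30, 100 or 300 mg/kg ip in 0.5% methylcellulose/water, examined at 0.5 and 4 h. Rotorod test: neurotoxicity is the inability to keep equilibrium on the rod for a given time. Value is the minimum dose giving motor impairment; a dash means none at 300 mg/kg.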

[4] = system: Mus musculus; experiment: Anticonvulsant activity in ip dosed CF1 albino mouse assessed as inhibition of maximal electroshock-induced electrical stimulus after 1 hr; format: functional; method in brief: as §1
[5] = Lipophilicity, log kw of compound by RP-HPLC; format: physicochemical
Method in brief: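 RP-HPLC on a C18 end-capped column at room temperature, with UV detection at 214 nm and uracil as the unretained marker. Capacity factor k = (tr − t0)/t0, from the mean of three measurement sets. log k extrapolated to 100% water (log k = log kw − Sφ) to give log kw.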

[6] = system: Rattus norvegicus; experiment: Anticonvulsant activity in Sprague-Dawley rat assessed as protection against seizure at 30 mg/kg, po after 0.5 hr by maximal electroshock test; format: functional
Method in brief: (§3)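 Male Sprague–Dawley rats; compound suspended in 0.5% methylcellulose/water and given orally at a fixed 30 mg/kg, four rats per time point. MES test run at 0.25, 0.5, 1, 2 and 4 h after dosing, with motor impairment checked in parallel. Read-out: number of rats of four protected.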

[7] = system: Rattus norvegicus; experiment: Anticonvulsant activity in Sprague-Dawley rat assessed as protection against seizure at 30 mg/kg, po after 1 hr by maximal electroshock test; format: functional; method in brief: as §3
[8] = system: Rattus norvegicus; experiment: Anticonvulsant activity in Sprague-Dawley rat assessed as protection against seizure at 30 mg/kg, po after 2 hrs by maximal electroshock test; format: functional; method in brief: as §3
[9] = system: Rattus norvegicus; experiment: Anticonvulsant activity in Sprague-Dawley rat assessed as protection against seizure at 30 mg/kg, po after 4 hrs by maximal electroshock test; format: functional; method in brief: as §3
[10] = system: Mus musculus; experiment: Anticonvulsant activity in ip dosed CF1 albino mouse assessed as inhibition of subcutaneous pentylenetetrazole-induced electrical stimulus at 300 mg/kg after 0.5 hr; format: functional, organism-based; design: dose 300 mg/kg; method in brief: as §1
[11] = system: Mus musculus; experiment: Anticonvulsant activity in ip dosed CF1 albino mouse assessed as inhibition of subcutaneous pentylenetetrazole-induced electrical stimulus at 300 mg/kg after 4 hrs; format: functional, organism-based; design: dose 300 mg/kg; method in brief: as §1
[12] = system: Mus musculus; experiment: Neurotoxicity in ip dosed CF1 albino mouse at 300 mg/kg after 4 hrs by rotarod test; format: toxicity, organism-based; design: dose 300 mg/kg, route intraperitoneal; conditions: in vivo; method in brief: as §2
[13] = system: Mus musculus; experiment: Anticonvulsant activity in ip dosed CF1 albino mouse assessed as inhibition of subcutaneous pentylenetetrazole-induced electrical stimulus after 0.5 hr; format: functional; method in brief: as §1
[14] = system: Rattus norvegicus; experiment: Anticonvulsant activity in Sprague-Dawley rat assessed as protection against seizure at 30 mg/kg, po after 0.25 hr by maximal electroshock test; format: functional; method in brief: as §3
[15] = system: Rattus norvegicus; experiment: Anticonvulsant activity in po dosed Sprague-Dawley rat assessed as inhibition of maximal electroshock-induced electrical stimulus after 0.5 hr; format: functional
Method in brief: (§4)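 Oral dosing in male Sprague–Dawley rats at the previously estimated time of peak effect. Groups of eight rats received various doses until at least three points fell between 10 and 90% MES protection or minimal neurotoxicity (rotorod). ED50 and TD50 with 95% confidence intervals from regression of the plotted data; protective index = TD50/ED50.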

[16] = Neurotoxicity in po dosed Sprague-Dawley rat after 0.5 hr by rotarod test; format: toxicity, organism-based; conditions: in vivo; method in brief: as §4
[17] = species: Rattus norvegicus; experiment: Protective index, ratio of TD50 for Sprague-Dawley rat by rotarod test to ED50 for Sprague-Dawley rat by MES test after 0.5 hr; format: functional; method in brief: as §4
[18] = system: Mus musculus; experiment: Anticonvulsant activity in ip dosed CF1 albino mouse assessed as inhibition of maximal electroshock-induced electrical stimulus at 300 mg/kg after 4 hrs; format: functional, organism-based; design: dose 300 mg/kg; method in brief: as §1
[19] = species: Rattus norvegicus; experiment: Anticonvulsant activity in rat assessed as inhibition of maximal electroshock-induced electrical stimulus; format: functional
[20] = species: Rattus norvegicus; experiment: Protective index, ratio of TD50 for rat by rotarod test to ED50 for rat by MES test; format: functional
[21] = system: Mus musculus; experiment: Neurotoxicity in ip dosed CF1 albino mouse after 4 hrs by rotarod test; format: toxicity, organism-based; conditions: in vivo; method in brief: as §2
[22] = Neurotoxicity in po dosed Sprague-Dawley rat after 2 hrs by rotarod test; format: toxicity, organism-based; conditions: in vivo
[23] = system: Rattus norvegicus; experiment: Anticonvulsant activity in Sprague-Dawley rat assessed as protection against seizure rat at 50 mg/kg, po after 0.25 hr by subcutaneous pentylenetetrazole test; format: functional
Method in brief: (§5)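 Male Sprague–Dawley rats dosed orally at 50 mg/kg as a 0.5% methylcellulose/water suspension, four animals per time point. Convulsant given subcutaneously at 0.25, 0.5, 1, 2 and 4 h after dosing; rotorod motor impairment assessed in parallel. Read-out: number of rats of four protected.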

[24] = system: Rattus norvegicus; experiment: Anticonvulsant activity in Sprague-Dawley rat assessed as protection against seizure at 50 mg/kg, po after 0.5 hr by subcutaneous pentylenetetrazole test; format: functional; method in brief: as §5
[25] = system: Rattus norvegicus; experiment: Anticonvulsant activity in Sprague-Dawley rat assessed as protection against seizure at 50 mg/kg, po after 1 hr by subcutaneous pentylenetetrazole test; format: functional, organism-based; design: dose 50 mg/kg; method in brief: as §5
[26] = system: Rattus norvegicus; experiment: Anticonvulsant activity in Sprague-Dawley rat assessed as protection against seizure at 50 mg/kg, po after 2 hrs by subcutaneous pentylenetetrazole test; format: functional, organism-based; design: dose 50 mg/kg; method in brief: as §5
[27] = system: Rattus norvegicus; experiment: Anticonvulsant activity in Sprague-Dawley rat assessed as protection against seizure at 50 mg/kg, po after 4 hrs by subcutaneous pentylenetetrazole test; format: functional; method in brief: as §5
[28] = system: Rattus norvegicus; experiment: Neurotoxicity in po dosed Sprague-Dawley rat at 50 mg/kg by rotarod test; format: toxicity, organism-based; design: dose 50 mg/kg, route oral; conditions: in vivo; method in brief: as §5
[29] = system: Mus musculus; experiment: Anticonvulsant activity in ip dosed CF1 albino mouse assessed as inhibition of maximal electroshock-induced electrical stimulus at 300 mg/kg after 0.5 hr; format: functional, organism-based; design: dose 300 mg/kg; method in brief: as §1
[30] = system: Mus musculus; experiment: Neurotoxicity in ip dosed CF1 albino mouse at 300 mg/kg after 0.5 hr by rotarod test; format: toxicity, organism-based; design: dose 300 mg/kg, route intraperitoneal; conditions: in vivo; method in brief: as §2
[31] = system: Mus musculus; experiment: Anticonvulsant activity in ip dosed CF1 albino mouse assessed as inhibition of subcutaneous pentylenetetrazole-induced electrical stimulus after 4 hrs; format: functional; method in brief: as §1
[32] = system: Mus musculus; experiment: Anticonvulsant activity in ip dosed CF1 albino mouse assessed as inhibition of maximal electroshock-induced electrical stimulus after 2 hrs; format: functional; method in brief: as §1
[33] = system: Rattus norvegicus; experiment: Antiepileptic activity in pilocarpine-induced status prevention in Sprague-Dawley rat assessed as weight change in post first stage 3 seizure at 65 mg/kg after 24 hrs; format: functional
Method in brief: (§6)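 Pilocarpine-induced status prevention in rats. Compound given ip at time zero (65 or 450 mg/kg), followed by a challenge dose of pilocarpine. Seizure severity scored on the Racine scale. Average weight change (g, ±SEM) recorded for protected and non-protected rats.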

[34] = system: Rattus norvegicus; experiment: Antiepileptic activity in pilocarpine-induced status prevention in Sprague-Dawley rat assessed as weight change in post first stage 3 seizure at 450 mg/kg after 24 hrs; format: functional; method in brief: as §6

Compound	Activity [1] [mg/kg]	Activity [2] [mg/kg]	Activity [3] [mg/kg]	log K [5]	Activity [6]	Activity [7]	Activity [8]	Activity [9]	Activity [11]	Activity [12]	Activity [13] [mg/kg]	Activity [18]	Activity [23]	Activity [27]	Activity [29]	further results
CC1(C)CC(=O)N(Nc2ccc(Br)cc2)C1=O	300	300	300	1.864	25%	25%	50%	50%	inactive	Not Active						Activity [4]: 100 mg/kg; Activity [10]: inactive
CC1(C)CC(=O)N(Nc2ccccc2)C1=O	300		100	1.471	inactive	50%	inactive	inactive	inactive	Not Active	300	inactive				Activity [14]: 25%; ED50 [15]: 69.9 mg/kg; TD50 at 0.5 h [16]: 500 mg/kg; Ratio TD50/ED50 [17]: 7.15
O=C1CC2(CCCC2)C(=O)N1Nc1ccccc1																ED50 [19]: 76.3 mg/kg; Ratio TD50/ED50 [20]: 3.44
CCC1(CC)CC(=O)N(Nc2ccc(Cl)cc2Cl)C1=O	300	300	100	2.552					inactive	Not Active	100					Activity [4]: 100 mg/kg
O=C1NC(=O)C(c2ccccc2)(c2ccccc2)N1 [PHENYTOIN]	30		100		Active	inactive		inactive			30					Activity [21]: 100 mg/kg; TD50 at 2 h [22]: > 500 mg/kg
CCCC1(C)CC(=O)N(Nc2ccc(Cl)cc2Cl)C1=O (centres undefined)				2.647					inactive	Not Active	100	inactive	25%	25%	inactive	Activity [24]: 50%; Activity [25]: Active; Activity [26]: inactive; Activity [28]: Non-toxic; Activity [30]: Not Active
CCC1(CC)CC(=O)N(Nc2ccc(Cl)cc2)C1=O		300	300	2.314							100				inactive	Activity [31]: 300 mg/kg; Activity [21]: 300 mg/kg; Activity [32]: 100 mg/kg
O=C1C2CCCCC2C(=O)N1Nc1ccccc1 (centres undefined)	300			1.937	25%	inactive	inactive	inactive	inactive	Not Active	300	inactive	25%	inactive		Activity [14]: inactive; Activity [24]: inactive; Activity [25]: inactive; Activity [26]: inactive; Activity [28]: Non-toxic; Activity [30]: Not Active
CC1(C)CC(=O)N(Nc2cccc(Cl)c2)C1=O	100		300	2.071					inactive	Not Active		inactive				Activity [33]: 15 g; Activity [10]: inactive
CCC1(C)CC(=O)NC1=O (centres undefined) [ETHOSUXIMIDE]										Not Active	100	inactive	inactive	inactive	inactive	Activity [31]: 300 mg/kg; Activity [30]: Not Active
Cc1ccc(NN2C(=O)C3CCCCC3C2=O)cc1 (centres undefined)			300	2.028					inactive	Not Active		inactive			inactive	Activity [34]: 10.2 g; Activity [10]: inactive
CCC1(C)CC(=O)N(Nc2ccc(Cl)cc2Cl)C1=O (centres undefined)	300	300	30	2.334	25%	inactive	25%	inactive			100					Activity [31]: 300 mg/kg; Activity [21]: 300 mg/kg; Activity [4]: 100 mg/kg; Activity [14]: inactive
CCCCC1(C)CC(=O)N(Nc2ccc(Br)cc2)C1=O (centres undefined)			300	2.539					inactive	Not Active	300	inactive	inactive	inactive	inactive	Activity [24]: 25%; Activity [25]: inactive; Activity [26]: inactive; Activity [28]: Non-toxic
